Organism: Rattus norvegicus
Assay: Displacement of [3H]flunitrazepam from GABAA receptor in rat cortical membrane assessed as [3H]flunitrazepam binding at 100 uM after 90 mins by scintillation counting
Type: cell membranes
Procedure, shortened: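 Rat frontal cortex membranes (sucrose homogenate, ultracentrifuged pellets in 50 mM Tris-HCl pH 7.4), 0.3 mg protein per tube, incubated 90 min at 4 °C with 1 nM [3H]flunitrazepam ± 100 μM test compound (final; benzyl-sugar analogues from ethanol stock). Nonspecific binding with 100 μM flumazenil. Rapid GF/B filtration, ice-cold buffer washes, scintillation counting; expressed as % specific binding; three independent experiments in triplicate.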

| Activity [%] | SMILES |
| --- | --- |
| 112 | CN1C(=O)[C@@H]2C[C@]3(CN2C(=O)c2ccccc21)O[C@@H](CO)[C@H](O)[C@H]3O |
| 82.2 | CN1C(=O)[C@@H]2C[C@]3(CN2C(=O)c2cc(Br)ccc21)O[C@@H](CO)[C@H](O)[C@H]3O |
| 84.2 | CN1C(=O)[C@H]2C[C@@]3(CN2C(=O)c2cc(Br)ccc21)O[C@H](CO)[C@@H](O)[C@@H]3O |
| 110 | O=C1Nc2ccccc2C(=O)N2C[C@@]3(C[C@@H]12)O[C@@H](CO)[C@H](O)[C@H]3O |
| 78.2 | O=C1Nc2ccccc2C(=O)N2C[C@]3(C[C@H]12)O[C@H](CO)[C@@H](O)[C@@H]3O |
| 97 | O=C1Nc2ccccc2C(=O)N2CCC[C@H]12 |
| 93.2 | CN1C(=O)[C@@H]2C[C@]3(CN2C(=O)c2cc(Br)ccc21)O[C@@H](COCc1ccccc1)[C@H](OCc1ccccc1)[C@H]3OCc1ccccc1 |
| 82.8 | CN1C(=O)[C@@H]2C[C@]3(CN2C(=O)c2cc([N+](=O)[O-])ccc21)O[C@@H](COCc1ccccc1)[C@H](OCc1ccccc1)[C@H]3OCc1ccccc1 |
| 80.2 | Nc1ccc2c(c1)C(=O)N1C[C@]3(C[C@@H]1C(=O)N2)O[C@H](CO)[C@@H](O)[C@@H]3O |
| 70.6 | CN1C(=O)[C@H]2C[C@@]3(CN2C(=O)c2cc(N)ccc21)O[C@H](CO)[C@@H](O)[C@@H]3O |
| 74.9 | CN1C(=O)[C@H]2C[C@@]3(CN2C(=O)c2cc([N+](=O)[O-])ccc21)O[C@H](COCc1ccccc1)[C@@H](OCc1ccccc1)[C@@H]3OCc1ccccc1 |
| 92.9 | CN1C(=O)[C@H]2C[C@@]3(CN2C(=O)c2cc(Cl)ccc21)O[C@H](COCc1ccccc1)[C@@H](OCc1ccccc1)[C@@H]3OCc1ccccc1 |
| 93 | CN1C(=O)[C@H]2C[C@@]3(CN2C(=O)c2ccccc21)O[C@H](CO)[C@@H](O)[C@@H]3O |
| 63.4 | CN1C(=O)[C@@H]2CCCN2C(=O)c2cc([N+](=O)[O-])ccc21 |
| 106 | CN1C(=O)[C@@H]2C[C@]3(CN2C(=O)c2ccccc21)O[C@@H](COCc1ccccc1)[C@H](OCc1ccccc1)[C@H]3OCc1ccccc1 |
| 96.4 | CN1C(=O)[C@H]2C[C@@]3(CN2C(=O)c2ccccc21)O[C@H](COCc1ccccc1)[C@@H](OCc1ccccc1)[C@@H]3OCc1ccccc1 |
| 96.3 | O=C1Nc2ccccc2C(=O)N2C[C@@]3(C[C@@H]12)O[C@@H](COCc1ccccc1)[C@H](OCc1ccccc1)[C@H]3OCc1ccccc1 |
| 112 | O=C1Nc2ccccc2C(=O)N2C[C@]3(C[C@H]12)O[C@H](COCc1ccccc1)[C@@H](OCc1ccccc1)[C@@H]3OCc1ccccc1 |
| 111 | CN1C(=O)[C@H]2C[C@@]3(CN2C(=O)c2cc(Br)ccc21)O[C@H](COCc1ccccc1)[C@@H](OCc1ccccc1)[C@@H]3OCc1ccccc1 |
| 101 | O=C1Nc2ccc([N+](=O)[O-])cc2C(=O)N2C[C@]3(C[C@H]12)O[C@H](COCc1ccccc1)[C@@H](OCc1ccccc1)[C@@H]3OCc1ccccc1 |
| 80.2 | CN1C(=O)[C@H]2CCCN2C(=O)c2cc([N+](=O)[O-])ccc21 |
| 73.9 | Nc1ccc2c(c1)C(=O)N1C[C@@]3(C[C@H]1C(=O)N2)O[C@@H](CO)[C@H](O)[C@H]3O |
| 69.6 | O=C1Nc2ccc([N+](=O)[O-])cc2C(=O)N2C[C@@]3(C[C@@H]12)O[C@@H](COCc1ccccc1)[C@H](OCc1ccccc1)[C@H]3OCc1ccccc1 |
| 82.3 | CN1C(=O)[C@@H]2C[C@]3(CN2C(=O)c2cc(Cl)ccc21)O[C@@H](COCc1ccccc1)[C@H](OCc1ccccc1)[C@H]3OCc1ccccc1 |
| 83.5 | CN1C(=O)[C@@H]2C[C@]3(CN2C(=O)c2cc(N)ccc21)O[C@@H](CO)[C@H](O)[C@H]3O |
| 95.5 | O=C1Nc2ccccc2C(=O)N2CCC[C@@H]12 |
| 73.7 | CN1C(=O)[C@H]2C[C@@]3(CN2C(=O)c2cc(Cl)ccc21)O[C@H](CO)[C@@H](O)[C@@H]3O |
| 77 | CN1C(=O)[C@@H]2C[C@]3(CN2C(=O)c2cc(Cl)ccc21)O[C@@H](CO)[C@H](O)[C@H]3O |

— ChEMBL document CHEMBL1687912, “Sugar-based enantiomeric and conformationally constrained pyrrolo[2,1-c][1,4]-benzodiazepines as potential GABAA ligands” (J Med Chem, 2011)
